Test results reported in publication PMC3993932 (Molecular Pharmaceutics, 2014).

What was measured:
[1] = test system: tumor cells with wild-type hENT1 and deoxycytidine kinase; settings: cell culture, tumor cells with wild-type hENT1 and deoxycytidine kinase ref 36; cited from earlier work
[2] = Pharmacokinetic study in mice bearing BxPC-3 xenografts; format: in vivo
Method in brief: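 Female nude mice carried BxPC-3 subcutaneous xenografts of 100–300 mm3 (3 per group). Mice received iv 25 mg/kg parent-drug equivalent as free drug in PBS, free prodrug in Tween 80/ethanol:PBS (1:4), or micelles. Retro-orbital blood was taken at 3–90 min. Samples were quenched with acetic acid, precipitated with acetonitrile, and analyzed by HPLC with internal standards for prodrug, parent and deaminated metabolite. t1/2, CLT and Vd,ss came from noncompartmental analysis.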

[3] = test system: cytidine deaminase and cathepsin B; format: in vitro ADME, human; settings: by 1 h; cathepsin B 5 U/mL, cytidine deaminase 15 μg/mL, pH 6.5, 37 °C
[4] = test system: human pancreatic cancer BxPC-3 cells; assay: Cell proliferation assay; format: cell-based; settings: BXPC-3, 72 h
Method in brief: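 BxPC-3 cells were grown in RPMI with 10% FBS and penicillin/streptomycin at 37 °C under 5% CO2, then seeded in 96-well plates. Stocks were 1 mM (parent drug in PBS, prodrug in DMSO). Cells were exposed to 10–150 nM free or micellar test compound for 72 h. They were then fixed with 1% glutaraldehyde, stained with 0.1% crystal violet and dissolved in 10% acetic acid, with absorbance read at 595 nm. Viability was expressed as % of untreated wells.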

[5] = Body weight of treated mice in the efficacy study; format: in vivo; settings: iv 10 mg/kg gemcitabine equivalent twice weekly for 2 weeks
Method in brief: (§1)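 Female athymic nude mice (nu/nu, 5–6 weeks) received subcutaneous BxPC-3 cells (2 × 10^6 in matrigel/RPMI) in each flank. At 50–100 mm3, mice were randomized to untreated, free parent drug in PBS, or micellar prodrug groups (4 per group). Dosing was iv 10 mg/kg parent-drug equivalent on days 0, 3, 7 and 10. Tumor volume was measured by caliper as 1/2 × length × width², and body weight was tracked. Groups were compared by t-test.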

[6] = In vitro release study by dialysis method; format: physicochemical
Method in brief: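 Micelles, free parent drug, or free prodrug were placed in a 20 kDa MWCO dialysis cassette against 500 mL PBS (20 mM, pH 7.4) at 37 °C. The sink was refreshed at each sampling. Free prodrug was taken from a 6 mM Tween 80/ethanol (1:4) stock and diluted in HEPES saline to a final 100 μM. Cassette contents were sampled over time and quantified by HPLC. Ct/C0 = e^–kt was fitted by nonlinear regression, and t1/2 = 0.693/k.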

BxPC-3 xenografts = assay: Antitumor efficacy study in mice bearing BxPC-3 xenografts; format: in vivo; settings: iv 10 mg/kg gemcitabine equivalent on days 0, 3, 7, 10
Method in brief: as §1

[7] = female, athymic nude (nu/nu), mouse, plasma, iv, 25 mg/kg

SMILES: Nc1ccn([C@@H]2O[C@H](CO)[C@@H](O)C2(F)F)c(=O)n1 [gemcitabine, 2′,2′-difluorocytidine]
- EC50 [1]: low nanomolar range
- AUC [2, 7]: 18.8 µM·h
- Vd [2, 7]: 1.06 ± 0.132 L/kg
- CLT of gemcitabine ([2]; plasma gemcitabine, iv 25 mg/kg, mice): 84.0 ± 4.0 mL/min/kg
- conversion to dFdU [3]: 80%
- EC50 [4]: 25 nM
- body weight / overt toxicity [5]: no overt toxicity
- release half-life (t1/2,release) ([6]; dialysis): about 15 min
- t1/2,release ([6]; dialysis 20 kDa MWCO, PBS pH 7.4, 37 °C, 0.693/k): 14.4 min
- release rate constant ([6]; dialysis 20 kDa MWCO, PBS pH 7.4, 37 °C, free GemC18 in Tween 80/ethanol): 2.920 h^–1
- effect on tumor growth (BxPC-3 xenografts): unable to arrest the tumor growth
